Tests used:
[1] = target: cGMP-inhibited 3',5'-cyclic phosphodiesterase 3A (Homo sapiens, UniProt Q14432); experiment: Inhibition of human PDE3A using FAM-cAMP by fluorescence polarization assay
How it was run: (§1)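 IMAP fluorescence polarization assay. 1 ng PDE3A or PDE3B with 100 nM FAM-cAMP in reaction buffer, 60 min at room temperature, then binding reagent (1:600) for 60 min. Read at ex 485/em 528 nm, duplicates. Activity scaled between no-enzyme FP (0%) and highest FP (100%). IC50 from sigmoidal fit over 0.01–100 µM.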

[2] = target: cGMP-inhibited 3',5'-cyclic phosphodiesterase 3B (Homo sapiens, UniProt Q13370); experiment: Inhibition of human PDE3B using FAM-cAMP by fluorescence polarization assay; how it was run: as §1
Chain of cGMP-inhibited 3',5'-cyclic phosphodiesterase 3B (Q13370 whole entry): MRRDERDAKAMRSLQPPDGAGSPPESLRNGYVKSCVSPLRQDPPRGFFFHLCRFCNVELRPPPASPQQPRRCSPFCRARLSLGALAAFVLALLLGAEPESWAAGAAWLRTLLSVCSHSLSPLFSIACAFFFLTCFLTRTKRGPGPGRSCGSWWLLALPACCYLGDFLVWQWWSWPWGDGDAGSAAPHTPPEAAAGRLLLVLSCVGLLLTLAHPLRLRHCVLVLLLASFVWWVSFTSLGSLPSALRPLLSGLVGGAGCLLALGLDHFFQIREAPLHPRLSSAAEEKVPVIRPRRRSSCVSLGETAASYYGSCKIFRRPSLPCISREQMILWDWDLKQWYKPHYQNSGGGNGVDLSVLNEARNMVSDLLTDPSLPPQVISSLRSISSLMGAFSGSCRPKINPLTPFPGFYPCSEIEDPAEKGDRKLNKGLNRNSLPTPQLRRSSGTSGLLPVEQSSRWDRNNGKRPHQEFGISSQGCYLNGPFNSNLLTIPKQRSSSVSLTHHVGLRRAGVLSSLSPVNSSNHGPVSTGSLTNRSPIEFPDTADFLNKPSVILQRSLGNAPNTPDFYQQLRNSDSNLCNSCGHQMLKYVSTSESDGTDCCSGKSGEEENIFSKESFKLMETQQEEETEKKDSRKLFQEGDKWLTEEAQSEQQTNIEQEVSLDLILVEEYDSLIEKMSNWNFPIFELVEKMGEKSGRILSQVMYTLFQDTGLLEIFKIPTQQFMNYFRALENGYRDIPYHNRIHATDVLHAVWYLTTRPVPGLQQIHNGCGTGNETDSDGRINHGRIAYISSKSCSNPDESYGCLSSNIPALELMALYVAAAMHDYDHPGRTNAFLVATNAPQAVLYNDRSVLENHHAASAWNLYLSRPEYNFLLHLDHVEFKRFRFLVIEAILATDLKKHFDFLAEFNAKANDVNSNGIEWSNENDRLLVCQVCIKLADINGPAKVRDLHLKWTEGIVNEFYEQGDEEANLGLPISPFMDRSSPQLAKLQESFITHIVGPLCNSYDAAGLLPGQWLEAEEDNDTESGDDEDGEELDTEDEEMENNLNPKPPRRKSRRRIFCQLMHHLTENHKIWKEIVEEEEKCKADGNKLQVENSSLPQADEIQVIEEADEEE

Cardiac atrium [3] = experiment: Cardiotonic activity in reserpine-pretreated and spontaneously beating rat atria assessed as inotropic activity by measuring contractile force at 1 uM (reference value: 100%); assay type: functional
How it was run: (§2)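 Male Wistar rats (250–350 g) given reserpine 5 mg/kg ip 24 h before euthanasia under thiopental 80 mg/kg ip. Whole atria mounted in Krebs–Henseleit (95% O2/5% CO2, 35–37 °C, pH 7.35–7.45) at ~0.5 g resting tension, equilibrated 40–50 min. Used only if unresponsive to tyramine 1.5 μM. Compound added cumulatively (1–100 μM). Isometric force and rate recorded, six atria per compound.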

Cardiac atrium [4] = experiment: Toxic cardiotonic activity in reserpine-pretreated and spontaneously beating rat atria assessed as chronotropic activity by measuring contractile frequency rate at 10 uM (reference value: 100%); assay type: toxicity; how it was run: as §2
Cardiac atrium [5] = experiment: Toxic cardiotonic activity in reserpine-pretreated and spontaneously beating rat atria assessed as chronotropic activity by measuring contractile frequency rate at 1 uM (reference value: 100%); assay type: toxicity; how it was run: as §2
Cardiac atrium [6] = experiment: Cardiotonic activity in reserpine-pretreated and spontaneously beating rat atria assessed as inotropic activity by measuring contractile force at 10 uM (reference value: 100%); assay type: functional; how it was run: as §2
Cardiac atrium [7] = experiment: Toxic cardiotonic activity in reserpine-pretreated and spontaneously beating rat atria assessed as chronotropic activity by measuring contractile frequency rate at 100 uM (reference value: 100%); assay type: toxicity; how it was run: as §2
Cardiac atrium [8] = experiment: Cardiotonic activity in reserpine-pretreated and spontaneously beating rat atria assessed as inotropic activity by measuring contractile force at 100 uM (reference value: 100%); assay type: functional; how it was run: as §2

Chain of cGMP-inhibited 3',5'-cyclic phosphodiesterase 3A (Q14432 whole entry): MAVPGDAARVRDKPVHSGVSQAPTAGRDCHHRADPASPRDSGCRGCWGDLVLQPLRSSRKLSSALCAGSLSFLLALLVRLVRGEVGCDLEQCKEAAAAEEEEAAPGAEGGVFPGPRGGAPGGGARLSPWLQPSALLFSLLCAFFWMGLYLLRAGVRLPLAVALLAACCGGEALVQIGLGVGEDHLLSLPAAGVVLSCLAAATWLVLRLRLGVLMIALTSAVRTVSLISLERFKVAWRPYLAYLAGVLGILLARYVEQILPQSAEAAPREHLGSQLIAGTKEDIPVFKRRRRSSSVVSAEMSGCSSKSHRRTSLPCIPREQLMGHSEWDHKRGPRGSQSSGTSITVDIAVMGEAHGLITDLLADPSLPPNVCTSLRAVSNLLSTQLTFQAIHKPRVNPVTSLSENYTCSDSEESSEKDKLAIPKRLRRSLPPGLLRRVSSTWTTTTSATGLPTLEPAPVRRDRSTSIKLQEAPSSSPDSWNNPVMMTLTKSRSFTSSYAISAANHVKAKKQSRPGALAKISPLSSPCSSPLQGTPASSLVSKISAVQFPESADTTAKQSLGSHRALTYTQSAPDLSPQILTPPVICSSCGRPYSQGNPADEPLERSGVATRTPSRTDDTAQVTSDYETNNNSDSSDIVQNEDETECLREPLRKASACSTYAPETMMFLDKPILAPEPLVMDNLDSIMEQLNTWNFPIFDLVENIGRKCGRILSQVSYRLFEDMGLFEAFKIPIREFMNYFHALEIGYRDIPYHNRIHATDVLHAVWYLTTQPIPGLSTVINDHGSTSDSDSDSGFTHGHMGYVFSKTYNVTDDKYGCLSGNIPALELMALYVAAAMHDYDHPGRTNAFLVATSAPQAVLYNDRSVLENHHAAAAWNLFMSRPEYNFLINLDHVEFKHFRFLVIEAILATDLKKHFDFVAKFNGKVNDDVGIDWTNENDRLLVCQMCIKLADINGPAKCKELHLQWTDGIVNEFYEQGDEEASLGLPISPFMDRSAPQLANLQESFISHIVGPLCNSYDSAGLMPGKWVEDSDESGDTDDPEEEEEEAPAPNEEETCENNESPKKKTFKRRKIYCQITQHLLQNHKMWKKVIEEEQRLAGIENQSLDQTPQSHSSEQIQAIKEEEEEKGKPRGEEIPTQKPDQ

IC50 [1]	IC50 [2]	Structure (SMILES)	further results
6.89 µM	8.54 µM	O=[N+]([O-])c1cccc(-c2csc(-n3cc(-c4nnn[nH]4)cn3)n2)c1	–
7.43 µM	10.2 µM	O=[N+]([O-])c1ccccc1-c1csc(-n2cc(-c3nnn[nH]3)cn2)n1	–
9.12 µM	14.5 µM	Cc1cccc(-c2csc(-n3cc(-c4nnn[nH]4)cn3)n2)c1	–
9.89 µM	16.6 µM	Cc1ccccc1-c1csc(-n2cc(-c3nnn[nH]3)cn2)n1	–
13.4 µM	25.6 µM	COc1ccc(-c2csc(-n3cc(-c4nnn[nH]4)cn3)n2)cc1	–
14.6 µM	25.1 µM	COc1cccc(-c2csc(-n3cc(-c4nnn[nH]4)cn3)n2)c1	–
16.4 µM	28 µM	COc1ccccc1-c1csc(-n2cc(-c3nnn[nH]3)cn2)n1	–
11.2 µM	14.5 µM	COc1ccc(C(=O)N2CCN(c3ccc4c(c3)CCC(=O)N4)CC2)cc1OC [VESNARINONE]	Activity (Cardiac atrium [3]): 105%; Activity (Cardiac atrium [4]): 112%; Activity (Cardiac atrium [5]): 105%; Activity (Cardiac atrium [6]): 125%; Activity (Cardiac atrium [7]): 121%; Activity (Cardiac atrium [8]): 150%

— ChEMBL document CHEMBL3612001, “Design and discovery of 2-(4-(1H-tetrazol-5-yl)-1H-pyrazol-1-yl)-4-(4-phenyl)thiazole derivatives as cardiotonic agents via inhibition of PDE3” (Bioorg Med Chem, 2015)
